Tested on: HEK-293T
Assay: Multiplex assay against HEK293T;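 for Population Tubulin-Different-Phenotype (%): share of the cells with healthy nuclei that show this phenotype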
Assay type: toxicity, cell-based
Details: human
How it was run: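 Live cells were stained at seeding with Hoechst33342, BioTracker Green Microtubule Cytoskeleton Dye, MitoTracker Red and Annexin V Alexa Fluor 680, then imaged on a CQ1 microscope at 37°C and 5% CO2 after compound addition. CellPathfinder machine-learning gating split cells into Hoechst high-intensity objects or normal cells. Normal cells were split into healthy, pyknosed or fragmented nuclei, and pyknosed cells into mitotic or apoptotic. Tubulin, mitochondrial-mass and membrane-permeability phenotypes are per cents of healthy-nucleus cells.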

[1] = 12 h, 1 µM, compound concentration 1 uM, replicate 1
[2] = 12 h, 1 µM, compound concentration 1 uM, replicate 2
[3] = 12 h, 10 µM, compound concentration 10 uM, replicate 1
[4] = 12 h, 10 µM, compound concentration 10 uM, replicate 2
[5] = 24 h, 1 µM, compound concentration 1 uM, replicate 1
[6] = 24 h, 1 µM, compound concentration 1 uM, replicate 2
[7] = 24 h, 10 µM, compound concentration 10 uM, replicate 1
[8] = 24 h, 10 µM, compound concentration 10 uM, replicate 2
[9] = 48 h, 1 µM, compound concentration 1 uM, replicate 1
[10] = 48 h, 1 µM, compound concentration 1 uM, replicate 2
[11] = 48 h, 10 µM, compound concentration 10 uM, replicate 1
[12] = 48 h, 10 µM, compound concentration 10 uM, replicate 2

SMILES: CC1=C(C(=O)Nc2cc3cn[nH]c3cc2F)C(c2ccc(C(F)(F)F)cc2)CC(=O)N1 (stereo unspecified)
- Population Apoptotic (%) [1]: 47%
- Population Fragmented Nuclei (%) [1]: 13%
- Population Healthy Nuclei (%) [1]: 43%
- Population Hoechst High Intensity Objects (%) [1]: 7%
- Population Membrane Permeable-Phenotype (%) [1]: 3%
- Population Mitochondria Different-Phenotype (%) [1]: 63%
- Population Mitotic Cells (%) [1]: 52%
- Population Normal (%) [1]: 92%
- Population Pyknosed Nuclei (%) [1]: 42%
- Population Tubulin-Different-Phenotype (%) [1]: 29%
- Total Cell Count [1]: 402
- Population Apoptotic (%) [2]: 6%
- Population Fragmented Nuclei (%) [2]: 12%
- Population Healthy Nuclei (%) [2]: 46%
- Population Hoechst High Intensity Objects (%) [2]: 2%
- Population Membrane Permeable-Phenotype (%) [2]: 12%
- Population Mitochondria Different-Phenotype (%) [2]: 12%
- Population Mitotic Cells (%) [2]: 93%
- Population Normal (%) [2]: 97%
- Population Pyknosed Nuclei (%) [2]: 40%
- Population Tubulin-Different-Phenotype (%) [2]: 14%
- Total Cell Count [2]: 235
- Population Apoptotic (%) [3]: 38%
- Population Fragmented Nuclei (%) [3]: 12%
- Population Healthy Nuclei (%) [3]: 41%
- Population Hoechst High Intensity Objects (%) [3]: 10%
- Population Membrane Permeable-Phenotype (%) [3]: 5%
- Population Mitochondria Different-Phenotype (%) [3]: 64%
- Population Mitotic Cells (%) [3]: 61%
- Population Normal (%) [3]: 89%
- Population Pyknosed Nuclei (%) [3]: 45%
- Population Tubulin-Different-Phenotype (%) [3]: 36%
- Total Cell Count [3]: 236
- Population Apoptotic (%) [4]: 16%
- Population Fragmented Nuclei (%) [4]: 10%
- Population Healthy Nuclei (%) [4]: 37%
- Population Hoechst High Intensity Objects (%) [4]: 5%
- Population Membrane Permeable-Phenotype (%) [4]: 11%
- Population Mitochondria Different-Phenotype (%) [4]: 24%
- Population Mitotic Cells (%) [4]: 83%
- Population Normal (%) [4]: 95%
- Population Pyknosed Nuclei (%) [4]: 52%
- Population Tubulin-Different-Phenotype (%) [4]: 34%
- Total Cell Count [4]: 240
- Population Apoptotic (%) [5]: 41%
- Population Fragmented Nuclei (%) [5]: 11%
- Population Healthy Nuclei (%) [5]: 41%
- Population Hoechst High Intensity Objects (%) [5]: 12%
- Population Membrane Permeable-Phenotype (%) [5]: 3%
- Population Mitochondria Different-Phenotype (%) [5]: 46%
- Population Mitotic Cells (%) [5]: 58%
- Population Normal (%) [5]: 87%
- Population Pyknosed Nuclei (%) [5]: 47%
- Population Tubulin-Different-Phenotype (%) [5]: 29%
- Total Cell Count [5]: 443
- Population Apoptotic (%) [6]: 12%
- Population Healthy Nuclei (%) [6]: 63%
- Population Hoechst High Intensity Objects (%) [6]: 1%
- Population Membrane Permeable-Phenotype (%) [6]: 14%
- Population Mitochondria Different-Phenotype (%) [6]: 8%
- Population Mitotic Cells (%) [6]: 87%
- Population Normal (%) [6]: 98%
- Population Pyknosed Nuclei (%) [6]: 25%
- Population Tubulin-Different-Phenotype (%) [6]: 17%
- Total Cell Count [6]: 274
- Population Apoptotic (%) [7]: 42%
- Population Fragmented Nuclei (%) [7]: 15%
- Population Healthy Nuclei (%) [7]: 41%
- Population Hoechst High Intensity Objects (%) [7]: 10%
- Population Membrane Permeable-Phenotype (%) [7]: 6%
- Population Mitochondria Different-Phenotype (%) [7]: 61%
- Population Mitotic Cells (%) [7]: 57%
- Population Normal (%) [7]: 89%
- Population Pyknosed Nuclei (%) [7]: 42%
- Population Tubulin-Different-Phenotype (%) [7]: 41%
- Total Cell Count [7]: 229
- Population Apoptotic (%) [8]: 26%
- Population Fragmented Nuclei (%) [8]: 11%
- Population Healthy Nuclei (%) [8]: 61%
- Population Hoechst High Intensity Objects (%) [8]: 2%
- Population Membrane Permeable-Phenotype (%) [8]: 12%
- Population Mitochondria Different-Phenotype (%) [8]: 26%
- Population Mitotic Cells (%) [8]: 73%
- Population Normal (%) [8]: 97%
- Population Pyknosed Nuclei (%) [8]: 26%
- Population Tubulin-Different-Phenotype (%) [8]: 47%
- Total Cell Count [8]: 258
- Population Apoptotic (%) [9]: 29%
- Population Fragmented Nuclei (%) [9]: 18%
- Population Healthy Nuclei (%) [9]: 47%
- Population Hoechst High Intensity Objects (%) [9]: 10%
- Population Membrane Permeable-Phenotype (%) [9]: 6%
- Population Mitochondria Different-Phenotype (%) [9]: 23%
- Population Mitotic Cells (%) [9]: 70%
- Population Normal (%) [9]: 89%
- Population Pyknosed Nuclei (%) [9]: 34%
- Population Tubulin-Different-Phenotype (%) [9]: 22%
- Total Cell Count [9]: 530
- Population Apoptotic (%) [10]: 5%
- Population Fragmented Nuclei (%) [10]: 10%
- Population Healthy Nuclei (%) [10]: 77%
- Population Hoechst High Intensity Objects (%) [10]: 2%
- Population Membrane Permeable-Phenotype (%) [10]: 8%
- Population Mitochondria Different-Phenotype (%) [10]: 3%
- Population Mitotic Cells (%) [10]: 94%
- Population Normal (%) [10]: 97%
- Population Pyknosed Nuclei (%) [10]: 11%
- Population Tubulin-Different-Phenotype (%) [10]: 15%
- Total Cell Count [10]: 488
- Population Apoptotic (%) [11]: 49%
- Population Fragmented Nuclei (%) [11]: 16%
- Population Healthy Nuclei (%) [11]: 49%
- Population Hoechst High Intensity Objects (%) [11]: 14%
- Population Membrane Permeable-Phenotype (%) [11]: 7%
- Population Mitochondria Different-Phenotype (%) [11]: 29%
- Population Mitotic Cells (%) [11]: 50%
- Population Normal (%) [11]: 85%
- Population Pyknosed Nuclei (%) [11]: 33%
- Population Tubulin-Different-Phenotype (%) [11]: 34%
- Total Cell Count [11]: 261
- Population Apoptotic (%) [12]: 65%
- Population Healthy Nuclei (%) [12]: 75%
- Population Hoechst High Intensity Objects (%) [12]: 2%
- Population Membrane Permeable-Phenotype (%) [12]: 6%
- Population Mitochondria Different-Phenotype (%) [12]: 19%
- Population Mitotic Cells (%) [12]: 34%
- Population Normal (%) [12]: 97%
- Population Pyknosed Nuclei (%) [12]: 8%
- Population Tubulin-Different-Phenotype (%) [12]: 36%
- Total Cell Count [12]: 334

SMILES: Cc1nc(N2CC[C@H](O)C2)ncc1-c1cc(C(F)(F)F)cc2[nH]ncc12
- Population Apoptotic (%) [1]: 20%
- Population Fragmented Nuclei (%) [1]: 9%
- Population Healthy Nuclei (%) [1]: 70%
- Population Hoechst High Intensity Objects (%) [1]: 7%
- Population Membrane Permeable-Phenotype (%) [1]: 3%
- Population Mitochondria Different-Phenotype (%) [1]: 7%
- Population Mitotic Cells (%) [1]: 79%
- Population Normal (%) [1]: 92%
- Population Pyknosed Nuclei (%) [1]: 20%
- Population Tubulin-Different-Phenotype (%) [1]: 5%
- Total Cell Count [1]: 628
- Population Apoptotic (%) [2]: 8%
- Population Fragmented Nuclei (%) [2]: 7%
- Population Healthy Nuclei (%) [2]: 87%
- Population Hoechst High Intensity Objects (%) [2]: 2%
- Population Membrane Permeable-Phenotype (%) [2]: 1%
- Population Mitochondria Different-Phenotype (%) [2]: 10%
- Population Mitotic Cells (%) [2]: 91%
- Population Normal (%) [2]: 97%
- Population Pyknosed Nuclei (%) [2]: 4%
- Population Tubulin-Different-Phenotype (%) [2]: 9%
- Total Cell Count [2]: 1293
- Population Apoptotic (%) [3]: 24%
- Population Fragmented Nuclei (%) [3]: 11%
- Population Healthy Nuclei (%) [3]: 70%
- Population Hoechst High Intensity Objects (%) [3]: 9%
- Population Membrane Permeable-Phenotype (%) [3]: 4%
- Population Mitochondria Different-Phenotype (%) [3]: 4%
- Population Mitotic Cells (%) [3]: 75%
- Population Normal (%) [3]: 90%
- Population Pyknosed Nuclei (%) [3]: 18%
- Population Tubulin-Different-Phenotype (%) [3]: 3%
- Total Cell Count [3]: 699
- Population Apoptotic (%) [4]: 5%
- Population Fragmented Nuclei (%) [4]: 7%
- Population Healthy Nuclei (%) [4]: 88%
- Population Hoechst High Intensity Objects (%) [4]: 1%
- Population Membrane Permeable-Phenotype (%) [4]: 1%
- Population Mitochondria Different-Phenotype (%) [4]: 8%
- Population Mitotic Cells (%) [4]: 94%
- Population Normal (%) [4]: 98%
- Population Pyknosed Nuclei (%) [4]: 4%
- Population Tubulin-Different-Phenotype (%) [4]: 4%
- Total Cell Count [4]: 1684
- Population Apoptotic (%) [5]: 22%
- Population Fragmented Nuclei (%) [5]: 7%
- Population Healthy Nuclei (%) [5]: 79%
- Population Hoechst High Intensity Objects (%) [5]: 5%
- Population Membrane Permeable-Phenotype (%) [5]: 5%
- Population Mitochondria Different-Phenotype (%) [5]: 4%
- Population Mitotic Cells (%) [5]: 77%
- Population Normal (%) [5]: 94%
- Population Pyknosed Nuclei (%) [5]: 12%
- Population Tubulin-Different-Phenotype (%) [5]: 11%
- Total Cell Count [5]: 702
- Population Apoptotic (%) [6]: 3%
- Population Fragmented Nuclei (%) [6]: 17%
- Population Hoechst High Intensity Objects (%) [6]: 2%
- Population Membrane Permeable-Phenotype (%) [6]: 4%
- Population Mitochondria Different-Phenotype (%) [6]: 3%
- Population Mitotic Cells (%) [6]: 96%
- Population Normal (%) [6]: 97%
- Population Pyknosed Nuclei (%) [6]: 2%
- Population Tubulin-Different-Phenotype (%) [6]: 14%
- Total Cell Count [6]: 1975
- Population Apoptotic (%) [7]: 28%
- Population Fragmented Nuclei (%) [7]: 10%
- Population Healthy Nuclei (%) [7]: 80%
- Population Hoechst High Intensity Objects (%) [7]: 5%
- Population Membrane Permeable-Phenotype (%) [7]: 12%
- Population Mitochondria Different-Phenotype (%) [7]: 1%
- Population Mitotic Cells (%) [7]: 71%
- Population Normal (%) [7]: 94%
- Population Pyknosed Nuclei (%) [7]: 9%
- Population Tubulin-Different-Phenotype (%) [7]: 6%
- Total Cell Count [7]: 840
- Population Apoptotic (%) [8]: 6%
- Population Fragmented Nuclei (%) [8]: 21%
- Population Healthy Nuclei (%) [8]: 75%
- Population Hoechst High Intensity Objects (%) [8]: 2%
- Population Membrane Permeable-Phenotype (%) [8]: 5%
- Population Mitotic Cells (%) [8]: 93%
- Population Normal (%) [8]: 97%
- Population Pyknosed Nuclei (%) [8]: 2%
- Population Tubulin-Different-Phenotype (%) [8]: 5%
- Total Cell Count [8]: 2845
